The text below walks through data of ChEMBL document CHEMBL1255187, “Structure-based design and synthesis of potent, ethylenediamine-based, mammalian farnesyltransferase inhibitors as anticancer agents” (J Med Chem, 2010).

For assay [1], the species on record is Homo sapiens. In words: Selectivity ratio of IC50 for human geranylgeranyltransferase-1 to IC50 for human farnesyltransferase.
Assay [2] addresses Geranylgeranyl transferase type I (Homo sapiens, UniProt P49354+P53609). In words: Inhibition of human geranylgeranyltransferase-1 assessed as incorporation of [3H]GGPP into H-Ras-CVLL. Format: protein-complex assay. The gist of the method: (§1)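 In vitro radiometric assay measuring transfer of [3H]FPP (FTase) or [3H]GGPP (GGTase-I) onto recombinant H-Ras-CVLS or H-Ras-CVLL, respectively.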

For assay [3], the target named is Protein farnesyltransferase (Homo sapiens, UniProt P49354+P49356). In words: Inhibition of human farnesyltransferase assessed as incorporation of [3H]FPP into H-Ras-CVLS. The class given is protein-complex assay. The method in brief:
as §1

The target of assay [4] is Geranylgeranyl transferase type 1 (Mus musculus, UniProt Q61239+Q8BUY9). In words: Inhibition of Rap1A geranylgeranylation expressed in mouse NIH3T3 cells. The class given is functional, cell-based. The gist of the method: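 Oncogenic H-Ras-transformed NIH3T3 cells were treated with a range of inhibitor concentrations. […] Detection used peroxidase-conjugated secondary antibodies and enhanced chemiluminescence. IC50 is the mean of three independent assays ± SD unless stated otherwise.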

The target in assay [5] is Protein farnesyltransferase (Mus musculus, UniProt Q61239+Q8K2I1). Briefly: Inhibition of H-Ras farnesylation expressed in mouse NIH3T3 cells. Format: functional, cell-based. The method in brief: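 Oncogenic H-Ras-transformed NIH3T3 cells were treated with a range of inhibitor concentrations. Detection used peroxidase-conjugated secondary antibodies and enhanced chemiluminescence. IC50 is the mean of three independent assays ± SD unless stated otherwise.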

pIC50: −log10 of the molar value.

Turning to `Cn1cnc(S(=O)(=O)N(CCN(Cc2cncn2C)c2ccc(C(N)=O)cc2)Cc2ccccc2)c1`, the Selectivity ratio in assay [1] is greater than 2. Moreover, the pIC50 in assay [2] is less than 5.00; in assay [3], 5.28.
In the case of `Cc1c(CN(CCN(Cc2cncn2C)c2ccc(C#N)cc2)S(=O)(=O)c2cn(C)cn2)cnn1C`, the pIC50 in assay [2] is less than 5.00; in assay [3] it was 5.28.
In the case of `Cn1cnc(S(=O)(=O)N(CCN(Cc2cncn2C)c2ccc(C#N)cc2)Cc2ccsc2)c1`, in assay [1], the Selectivity ratio stood at 14. Also, the negative-log IC50 (pIC50) was 6.03 in assay [2], less than 5.00 in assay [4], 6.40 in assay [5] and 7.17 in assay [3].
On to `Cn1cnc(S(=O)(=O)N(CCN(Cc2cncn2C)c2ncc(C#N)cn2)CC2CCN(c3ncccn3)CC2)c1`, for which the Selectivity ratio in assay [1] was greater than 16. Further, the pIC50 was less than 5.00 in assay [2] and 6.21 in assay [3].
In the case of `Cn1cnc(S(=O)(=O)N(CCN(Cc2cncn2C)c2ccc(C#N)cc2)Cc2cccs2)c1`, the Selectivity ratio in assay [1] is 2.6. Also, the pIC50 in assay [2] is 5.23; in assay [4], less than 5.00; in assay [5], 6.40; in assay [3], 5.64.
With `Cn1cnc(S(=O)(=O)N(CCN(Cc2cncn2C)c2ccc(C#N)cc2)Cc2ccc(-n3cccc3)cc2)c1`, the Selectivity ratio in assay [1] was found to be 15. For the same compound, the pIC50 in assay [2] is 5.24; in assay [4] it was less than 5.00; in assay [5], 5.40; in assay [3], 6.41.
As to `Cn1cnc(S(=O)(=O)N(CCN(Cc2cncn2C)c2ccc(C(=O)OC(C)(C)C)cc2)Cc2ccccc2)c1`, in assay [1], the Selectivity ratio came to 0.9. The results for the pIC50 in assay [2] and in assay [3] were 5.31 and 5.27, respectively.
`Cn1cncc1CN(CCN(CC1CCCCC1)S(=O)(=O)c1ccccn1)c1ccc(C#N)cc1F`: the Selectivity ratio in assay [1] came out at 2.1. Besides, the pIC50 was 5.57 in assay [4] and 7.05 in assay [5].
On to `Cc1cccc(CN(CCN(Cc2cncn2C)c2ccc(C#N)cc2)S(=O)(=O)c2cn(C)cn2)c1`, for which the Selectivity ratio in assay [1] was found to be 12. Besides, the pIC50 in assay [2] was 6.20; in assay [4], less than 5.00; in assay [5], 6.52; in assay [3] it was 7.27.
Taken in the same sequence, the figures for `Cn1cnc(S(=O)(=O)N(CCN(Cc2cncn2C)c2ccc(C#N)cc2)Cc2ccc(-c3ccccc3)cc2)c1` were 4.3, 5.14, less than 5.00, 5.30 and 5.77.
Taken in the same sequence, the figures for `Cn1cnc(S(=O)(=O)N(CCN(Cc2cncn2C)c2ccc(C#N)cc2)Cc2ccco2)c1` were 15, 4.87, less than 5.00, 6.10 and 6.06.
Taken in the same sequence, the figures for `Cn1cnc(S(=O)(=O)N(CCN(Cc2cncn2C)c2ccc(C#N)cc2)CC2CCCCC2)c1` were 8.8, 6.28, less than 5.00, 7.00 and 7.22.
Turning to `Cn1cncc1CN(CCN(Cc1ccccc1)S(=O)(=O)c1ccccc1)c1ccc(C#N)cc1`, the Selectivity ratio in assay [1] came out at 7.6. Besides, the negative-log IC50 (pIC50) in assay [2] is 6.51; in assay [4] it was less than 5.00; in assay [5], 6.52; in assay [3], 7.39.
As for `Cn1cnc(S(=O)(=O)N(CCN(Cc2cncn2C)c2ccc(Br)cc2)Cc2ccccc2)c1`, the Selectivity ratio in assay [1] is 6.7. The values for the pIC50 in assay [4] and in assay [5] were less than 5.00 and 5.80, respectively.
For `CCCS(=O)(=O)N(CCN(Cc1cncn1C)c1ccc(C#N)cc1)Cc1ccccc1`, in that order: 85, less than 5.00 and 7.15.
Take `Cn1cnc(S(=O)(=O)N(Cc2ccccc2)[C@@H]2CC[C@@H](N(Cc3cncn3C)c3ccc(C#N)cc3)C2)c1` (racemic): the Selectivity ratio in assay [1] came out at 19. Besides, the negative-log IC50 (pIC50) in assay [2] was 5.15; in assay [3] it was 6.42.
Take `Cn1cnc(S(=O)(=O)N(CCN(Cc2cncn2C)c2ccc(C#N)cc2)Cc2ccncc2)c1`: the negative-log IC50 (pIC50) in assay [2] is less than 5.00; in assay [4] it was less than 5.00; in assay [5], less than 5.00; in assay [3] it was 7.14.
Take `Cc1ccc(CN(CCN(Cc2cncn2C)c2ccc(C#N)cc2)S(=O)(=O)c2cn(C)cn2)cc1`: the pIC50 in assay [2] was 6.24; in assay [4] it was less than 5.00; in assay [5] it was 5.70; in assay [3], 6.43.
With `Cn1cnc(S(=O)(=O)N(CCN(Cc2cncn2C)c2ccc(C#N)cc2)Cc2ccccc2)c1`, the pIC50 in assay [2] was 5.57; in assay [4], less than 5.00; in assay [5] it was 5.72.
For the compound `Cn1cnc(S(=O)(=O)N(CCN(Cc2cncn2C)c2ccc(-c3ccccc3)cc2)Cc2ccccc2)c1`, in assay [1], the Selectivity ratio was found to be 0.7. For the same compound, the pIC50 is 5.30 in assay [2] and 5.16 in assay [3].
On to `Cn1cnc(S(=O)(=O)N(CCN(Cc2cnc[nH]2)c2ccc(Br)cc2)Cc2ccccc2)c1`, for which the values for the pIC50 in assay [4] and in assay [5] were less than 5.00 and 5.24, respectively.
Regarding `Cn1cnc(S(=O)(=O)N(Cc2ccccc2)[C@@H]2CCC[C@@H]2N(Cc2cncn2C)c2ccc(C#N)cc2)c1` (racemic), the Selectivity ratio in assay [1] was greater than 10. In addition, the negative-log IC50 (pIC50) was less than 5.00 in assay [2] and 6.00 in assay [3].
As for `Cn1cnc(S(=O)(=O)N(CCN(Cc2cnc[nH]2)c2ccccc2)Cc2ccccc2)c1`, the pIC50 in assay [2], in assay [4] and in assay [5] was less than 5.00 in each case.
For `Cn1cnc(S(=O)(=O)N(CCCN(Cc2cncn2C)c2ccc(C#N)cc2)Cc2ccccc2)c1`, in assay [1], the Selectivity ratio came to 11. Besides, the pIC50 in assay [2] is 5.34; in assay [3] it was 6.38.
For `Cn1cnc(S(=O)(=O)N(CCN(Cc2cncn2C)c2ccc(C#N)cn2)CC2CCN(c3ncccn3)CC2)c1`, in that order: greater than 91, less than 5.00 and 6.96.
For the compound `C#CCN(CCN(Cc1cncn1C)c1ccc(C#N)cc1)S(=O)(=O)c1cn(C)cn1`, the Selectivity ratio in assay [1] is greater than 14. For the same compound, the negative logarithm of the IC50 (pIC50) in assay [2] was less than 5.00; in assay [4] it was less than 5.00; in assay [3] it was 6.14.
Regarding `Cn1cnc(S(=O)(=O)N(CCN(Cc2cncn2C)c2c(F)c(F)c(C#N)c(F)c2F)CC2CCN(c3ncccn3)CC2)c1`, the Selectivity ratio in assay [1] was 18. In addition, the figures for the pIC50 in assay [2] and in assay [3] were 5.06 and 6.31, respectively.
Regarding `Cn1cnc(S(=O)(=O)N(CCN(Cc2cncn2C)c2ccc(C#N)cc2F)CC2CCN(c3ncccn3)CC2)c1`, in assay [1], the Selectivity ratio is greater than 156. Further, the figures for the pIC50 in assay [2] and in assay [3] were less than 5.00 and 7.19, respectively.
Taken in the same sequence, the figures for `Cn1cnc(S(=O)(=O)N(CCN(Cc2cncn2C)c2ccc(C#N)c(F)c2)CC2CCN(c3ncccn3)CC2)c1` were 41, 5.03 and 6.64.
Taken in the same sequence, the figures for `Cn1cnc(S(=O)(=O)N(CCN(Cc2cncn2C)c2c(F)cc(C#N)cc2F)CC2CCN(c3ncccn3)CC2)c1` were greater than 34, less than 5.00 and 6.54.
As to `Cn1cnc(S(=O)(=O)N(CCN(Cc2c[nH]cn2)c2ccc(Br)cc2)Cc2ccccc2)c1`, the Selectivity ratio in assay [1] was 6.
With `Cn1cnc(S(=O)(=O)N(CCN(Cc2cncn2C)c2ccc(C(=O)O)cc2)Cc2ccccc2)c1`, the negative-log IC50 (pIC50) in assay [2] and in assay [3] was less than 5.00 throughout.
Take `CN(C)c1cccc2c(S(=O)(=O)N(CCN(Cc3cncn3C)c3ccc(C#N)cc3)Cc3ccccc3)cccc12`: the pIC50 is 5.00 in assay [2], less than 5.00 in assay [4] and 6.80 in assay [3].
Take `Cn1cncc1CN(CCN(Cc1ccccc1)S(=O)(=O)C1CC1)c1ccc(C#N)cc1`: in assay [1], the Selectivity ratio stood at 65.
Consider `Cn1cnc(S(=O)(=O)N(CCN(Cc2cncn2C)c2ccc(C#N)cc2)CC2CCN(C(=O)OC(C)(C)C)CC2)c1`, for which the Selectivity ratio in assay [1] was greater than 2.7. Further, the pIC50 in assay [2] is less than 5.00; in assay [4], less than 5.70; in assay [5], less than 5.70.
Regarding `Cn1cnc(S(=O)(=O)N(Cc2ccccc2)[C@H]2CC[C@@H](N(Cc3cncn3C)c3ccc(C#N)cc3)C2)c1` (racemic), the Selectivity ratio in assay [1] was greater than 15. The negative logarithm of the IC50 (pIC50) was less than 5.00 in assay [2] and 6.19 in assay [3].
Regarding `Cn1cnc(S(=O)(=O)N(CCN(Cc2cncn2C)c2ccc(C#N)cc2)Cc2cccc(C#N)c2)c1`, the values for the pIC50 in assay [4], in assay [5] and in assay [3] were less than 5.00, 5.30 and 7.11, respectively.
Turning to `Cn1cnc(S(=O)(=O)N(CCN(Cc2cncn2C)c2ccc(C#N)nc2)CC2CCN(c3ncccn3)CC2)c1`, the results for the pIC50 in assay [2] and in assay [3] were less than 5.00 and 6.28, respectively.
For `Cn1cnc(S(=O)(=O)N(CCN(Cc2cncn2C)c2ccc(C#N)cc2Cl)CC2CCN(c3ncccn3)CC2)c1`, in that order: less than 5.00 and 6.26.
For the compound `Cn1cncc1CN(CCN(Cc1ccccc1)S(=O)(=O)c1ccccn1)c1ccc(C#N)cc1`, the pIC50 in assay [2] was 6.09; in assay [4], less than 5.00; in assay [5], 7.05; in assay [3] it was 7.60.
Consider `Cn1cnc(S(=O)(=O)N(CCN(Cc2c[nH]cn2)c2ccccc2)Cc2ccccc2)c1`, for which the Selectivity ratio in assay [1] amounted to 1.6.
`Cn1cnc(S(=O)(=O)N(Cc2ccccc2)[C@H]2CCC[C@@H]2N(Cc2cncn2C)c2ccc(C#N)cc2)c1` (racemic): the Selectivity ratio in assay [1] was determined as 20. Moreover, the negative-log IC50 (pIC50) in assay [2] is 5.04; in assay [3], 6.35.
